The results in this text go back to the RNAGym collection of RNA variant scans (doi:10.1038/nmeth.2970).

B1: NELF-E aptamer (parent)
chain: CCCAACGACUGCCGAGCGAGAUUACGCUUGAGCGCCCCACUGAGGAUGCCCACGGGCGAUUGGGGCACGG

Variants of B1 are the subject of this data set. Kind of data set: HiTS-RAP. Conditions: with NELF-E (Drosophila). The essentials: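 Aptamer DNA templates bearing a T7 promoter and a ter site were sequenced on an Illumina GAIIx flowcell. T7 RNA polymerase then transcribed them in situ, and GST-Tus halted transcription over 30 minutes at 37°C. After a 30-minute room-temperature equilibration with NELF-E-mOrange at 0.064 to 1000 nM in HEPES binding buffer, clusters were imaged, using only the first binding curve. Intensities normalised to sequencing intensity were averaged per sequence and fitted with weighted Hill fits to give Kd, retaining only fits whose variance stayed under 1,000,000.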
As to C6G G42A, the Kd (as a rule, the constant that tells how readily two partners part at equilibrium) amounted to 40.3 nM.
C6G G42U: the Kd turned out to be 13.8 nM.
As to C6G G32A, the dissociation constant Kd is 4.6 nM.
On to C6G G30A, for which the Kd worked out at 4.52 nM.
Take C6G G30U: the dissociation constant Kd turned out to be 6.84 nM.
The same measure for C6G C38U: 10.4 nM; for C6G C38A: 45.1 nM.
Take A5U G42A: the Kd was 67.8 nM.
Consider C6A G7U, for which the Kd was determined as 6.56 nM.
On to C6G G62U, for which the Kd is 7.26 nM.
For C6G G62A, the Kd was determined as 21.9 nM.
Take C6G G64A: the Kd was 7.6 nM.
In the case of A5U C38U, the dissociation constant (Kd) is 10.6 nM.
For C6G G54U, the dissociation constant Kd was found to be 9.57 nM.
On to C6G G54A, for which the equilibrium dissociation constant (Kd) worked out at 12.5 nM.
Regarding A5U G20A, the Kd turned out to be 6.68 nM.
With A5U G20U, the Kd stood at 7.83 nM.
In the case of A5U C37A, the Kd was determined as 14.8 nM.
As to C6G G16U, the Kd was determined as 6.81 nM.
For C6G G16A, the dissociation constant Kd came out at 5.84 nM.
As for A5U U47A, the dissociation constant (Kd) was 10.5 nM.
With A5U U47G, the Kd amounted to 7.11 nM.
On to C6G C27U, for which the dissociation constant Kd was determined as 5.23 nM.
As to C6G G45U, the Kd is 9.94 nM.
With C6G G45A, the Kd was determined as 91 nM.
In the case of C6G A67U, the Kd stood at 6.45 nM.
In the case of C6G A67G, the equilibrium dissociation constant (Kd) was 6.07 nM.
In the case of A5U U22G, the dissociation constant (Kd) was determined as 6.13 nM.
For the variant A5U U22C, the Kd was 5.1 nM.
Consider A5U G7A, for which the Kd amounted to 6.51 nM.
A5U G7U: the Kd amounted to 6.92 nM.
As for C6G C9G, the Kd was 5.38 nM.
The figure for C6G C9U is 5.58 nM; for A5U U61A it is 41.2 nM.
Take A5U U61C: the Kd was 85.8 nM.
Turning to A5U U41A, the equilibrium dissociation constant (Kd) is 80.9 nM.
A5U U41G: the Kd came to 6.01 nM.
Consider C6G C37U, for which the Kd stood at 23.4 nM.
On to C6G C37A, for which the Kd stood at 18.7 nM.
In the case of C6A A24G, the dissociation constant Kd was 7.36 nM.
As to A5U G16A, the Kd was determined as 8.1 nM.
Turning to A5U G16U, the Kd amounted to 6.86 nM.
The same measure for C6G A39U: 28.8 nM; for C6G A39C: 24 nM; for C6G A39G: 9.71 nM.
In the case of A5U C13G, the Kd was 5.56 nM.
Consider A5U C13U, for which the Kd was 7.12 nM.
The figure for C6G G18A is 4.48 nM; for C6G G18U it is 6.37 nM.
In the case of C6G C66U, the Kd was determined as 5.41 nM.
As to C6G C66A, the Kd was 5.34 nM.
Consider C6G G26A, for which the Kd came out at 4.39 nM.
The figure for C6G G26U is 5.54 nM; for A5U C53U it is 4.46 nM; for C6G C13G it is 5.09 nM.
As for C6G C13U, the Kd worked out at 4.96 nM.
C6G A24U: the Kd worked out at 8.62 nM.
Take C6G A24G: the Kd came to 5.79 nM.
With C6G C53U, the Kd was 4.15 nM.
For C6G C53G, the Kd was determined as 7.67 nM.
For C6G C49U, the Kd came out at 20.2 nM.
In the case of C6G C49G, the equilibrium dissociation constant (Kd) was found to be 8.75 nM.
Turning to C6G A43G, the dissociation constant Kd was 34.4 nM.
The same measure for C6G A43U: 87.2 nM; for A5U C66U: 4.52 nM.
C6G C33U: the Kd came out at 5.41 nM.
As for C6G C33G, the equilibrium dissociation constant (Kd) worked out at 5.77 nM.
Regarding C6G A8U, the dissociation constant (Kd) was determined as 5.7 nM.
As for C6G A8G, the equilibrium dissociation constant (Kd) came to 5.5 nM.
C6G A8C: the Kd stood at 6.37 nM.
As to C6A U29G, the Kd was 6.91 nM.
Consider C6A C9G, for which the dissociation constant (Kd) worked out at 7.55 nM.
For the variant A5U U28G, the equilibrium dissociation constant (Kd) came out at 7.17 nM.
On to A5U U28C, for which the dissociation constant Kd came to 7.9 nM.
On to A5U G32A, for which the Kd amounted to 4.34 nM.
For the variant A5U G54A, the Kd was found to be 13.9 nM.
As to C6A G11U, the Kd came out at 6.57 nM.
For A5U C50U, the dissociation constant Kd turned out to be 15 nM.
The same measure for A5U G14A: 6.18 nM.
Regarding A5U G14U, the Kd turned out to be 6.34 nM.
Consider A5U G34A, for which the dissociation constant Kd amounted to 5.54 nM.
For the variant A5U G55U, the Kd turned out to be 8.79 nM.
Consider A5U G55A, for which the Kd was determined as 7.03 nM.
The same measure for C6G G55A: 6.61 nM.
Turning to C6G G55U, the Kd was 6.23 nM.
As for A5U U23G, the Kd worked out at 6.01 nM.
The same measure for A5U U23A: 5.58 nM; for C6G C50G: 5.53 nM; for C6G C50U: 16.1 nM.
As for C6A U23G, the equilibrium dissociation constant (Kd) came to 7.03 nM.
In the case of A5U G63A, the Kd is 9.5 nM.
As for A5U G63U, the dissociation constant Kd was 15.8 nM.
Take C6A C17G: the Kd came out at 7.95 nM.
On to A5U G11U, for which the dissociation constant (Kd) came out at 6.52 nM.
With A5U G11A, the equilibrium dissociation constant (Kd) was found to be 7.76 nM.
The figure for C6G A21U is 5.06 nM.
C6G A21G: the Kd is 5.74 nM.
Regarding C6G G11A, the dissociation constant Kd was 6.31 nM.
For the variant C6G G11U, the Kd is 5.8 nM.
On to C6G A46U, for which the equilibrium dissociation constant (Kd) amounted to 56.8 nM.
As for C6G A46G, the dissociation constant Kd turned out to be 40.5 nM.
The figure for A5U C17U is 6.66 nM; for A5U C17G it is 6.36 nM.
The figure for C6G C25G is 5.65 nM.
Consider C6G C25U, for which the equilibrium dissociation constant (Kd) worked out at 5.65 nM.
The figure for A5U U10G is 5.49 nM; for A5U U10C it is 4.96 nM; for A5U U10A it is 7.7 nM.
Turning to A5U G65U, the equilibrium dissociation constant (Kd) was 8.58 nM.
For A5U G65A, the equilibrium dissociation constant (Kd) was 6.8 nM.
For the variant C6G G14U, the Kd was determined as 6.12 nM.
As to C6G G14A, the dissociation constant Kd worked out at 5.15 nM.
Consider C6G C40G, for which the Kd turned out to be 8.23 nM.
For the variant C6G C40U, the equilibrium dissociation constant (Kd) is 70.3 nM.
The same measure for A5U G64A: 8.76 nM; for C6A U22G: 7.16 nM; for C6G G44A: 61 nM.
Regarding C6G G44U, the Kd was 8.75 nM.
The same measure for C6A U10G: 5.78 nM; for C6G C12U: 5.53 nM; for C6G C12A: 6.77 nM.
Regarding C6G C12G, the dissociation constant Kd turned out to be 5.68 nM.
The figure for C6G A31U is 5.5 nM.
Take C6G A31G: the dissociation constant (Kd) came to 6.87 nM.
For C6A A8U, the dissociation constant (Kd) is 7.06 nM.
As for C6G C36U, the dissociation constant (Kd) was 7.42 nM.
With C6A C12G, the Kd came out at 6.54 nM.
Take C6G G34U: the dissociation constant (Kd) came out at 5.79 nM.
On to C6G G34A, for which the equilibrium dissociation constant (Kd) turned out to be 8 nM.
For the variant C6G C57G, the dissociation constant (Kd) turned out to be 6.54 nM.
Regarding C6G C57U, the dissociation constant Kd came to 6.1 nM.
The figure for C6G A52U is 16.1 nM; for C6G A52G it is 4.45 nM.
In the case of C6G G48A, the Kd is 11.6 nM.
Turning to C6G G48U, the Kd turned out to be 5.75 nM.
Turning to A5U U29C, the equilibrium dissociation constant (Kd) was determined as 8.32 nM.
As for A5U U29A, the Kd amounted to 5.62 nM.
Regarding A5U U29G, the Kd turned out to be 5.91 nM.
For C6G A15U, the Kd turned out to be 6.24 nM.
With C6G A15G, the Kd came out at 5.46 nM.
For the variant A5U C25G, the Kd turned out to be 6.13 nM.
Take A5U G18A: the Kd came out at 5.46 nM.
The same measure for C6A C13G: 5.49 nM; for C6G: 4.75 nM.
For C6A, the dissociation constant Kd stood at 6.13 nM.
With C6G A59U, the dissociation constant Kd stood at 25.7 nM.
As to C6G A59G, the dissociation constant Kd stood at 54.9 nM.
Consider C6G C51U, for which the Kd amounted to 7.16 nM.
As to C6G A19U, the Kd was determined as 5.95 nM.
As for C6G A19G, the Kd is 5.53 nM.
On to C6G G7A, for which the Kd is 6.58 nM.
As to C6G G7U, the Kd worked out at 5.56 nM.
For the variant C6G G7C, the Kd is 7.44 nM.
Regarding C6G G63A, the Kd turned out to be 19.7 nM.
For the variant C6G G63U, the Kd stood at 10.8 nM.
The same measure for A5U C57U: 6.5 nM; for C6G G20U: 6.34 nM.
The figure for C6G G20A is 6.35 nM.
The same measure for A5U G56U: 6.51 nM; for A5U G56A: 7.71 nM; for C6G C35G: 7.18 nM.
On to C6G C35U, for which the Kd amounted to 16.8 nM.
For C6G G58U, the Kd stood at 6.94 nM.
The figure for C6G G56U is 4.89 nM; for C6G G56A it is 8.34 nM.
Turning to C6G C17G, the Kd was 5.02 nM.
Regarding C6G C17U, the dissociation constant (Kd) stood at 6.03 nM.
